In brackets after ≈: the same amount, converted by molar mass.
Key:
[1] = tested on: Streptococcus pyogenes; assay: Antibacterial activity against Streptococcus pyogenes CN10; type: functional
[2] = tested on: Shigella dysenteriae; assay: Antibacterial activity against of against Shig dysentariae CN 1523.; type: functional
[3] = tested on: Serratia marcescens; assay: Antibacterial activity against of against Serr. marcescens CN 398.; type: functional
[4] = tested on: Staphylococcus aureus; assay: Antibacterial activity against Staphylococcus aureus CN491.; type: functional
[5] = tested on: Salmonella; assay: Antibacterial activity against typhi CN512.; type: functional, salmonella typhosa
[6] = tested on: Escherichia coli; assay: Antibacterial activity against Escherichia coli CN314.; type: functional
[7] = tested on: Proteus vulgaris; assay: Antibacterial activity against Proteus vulgaris CN 329.; type: functional
[8] = tested on: Klebsiella pneumoniae; assay: Antibacterial activity against Klebsiella pneumoniae CN 3632.; type: functional
[9] = biological target: Bifunctional dihydrofolate reductase-thymidylate synthase (Plasmodium berghei str. ANKA, UniProt Q27713); assay: Inhibitory activity against Dihydrofolate reductase enzyme purified from Plasmodium berghei.; conditions: read-out: I50
Chain of Bifunctional dihydrofolate reductase-thymidylate synthase (Q27713 whole entry): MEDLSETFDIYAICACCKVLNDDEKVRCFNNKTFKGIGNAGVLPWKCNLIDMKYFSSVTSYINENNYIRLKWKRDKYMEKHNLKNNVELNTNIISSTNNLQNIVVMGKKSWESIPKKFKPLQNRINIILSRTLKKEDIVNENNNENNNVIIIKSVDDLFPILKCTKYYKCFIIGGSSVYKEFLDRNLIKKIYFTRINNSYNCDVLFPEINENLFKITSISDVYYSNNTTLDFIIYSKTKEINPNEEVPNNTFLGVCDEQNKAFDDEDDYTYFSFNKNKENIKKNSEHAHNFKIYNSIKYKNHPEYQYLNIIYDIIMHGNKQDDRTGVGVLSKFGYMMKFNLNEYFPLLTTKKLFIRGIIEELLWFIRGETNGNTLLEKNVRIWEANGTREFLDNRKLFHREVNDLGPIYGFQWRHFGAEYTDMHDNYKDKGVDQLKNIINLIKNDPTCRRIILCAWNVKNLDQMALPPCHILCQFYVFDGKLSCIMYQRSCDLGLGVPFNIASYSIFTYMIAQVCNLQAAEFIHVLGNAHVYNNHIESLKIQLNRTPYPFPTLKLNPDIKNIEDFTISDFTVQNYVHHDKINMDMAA

[10] = biological target: T1, Dihydrofolate reductase (Rattus norvegicus, UniProt Q920D2); assay: (§1) Inhibitory activity against Dihydrofolate reductase enzyme purified from rat liver.; conditions: read-out: I50
T1 sequence (Q920D2 whole entry): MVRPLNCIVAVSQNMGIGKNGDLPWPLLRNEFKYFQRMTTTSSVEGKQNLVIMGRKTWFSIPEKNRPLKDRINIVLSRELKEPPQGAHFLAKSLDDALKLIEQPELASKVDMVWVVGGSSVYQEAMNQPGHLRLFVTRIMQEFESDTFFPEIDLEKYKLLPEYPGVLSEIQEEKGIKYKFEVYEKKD

[11] = biological target: T2, Dihydrofolate reductase (Rattus norvegicus) (UniProt Q920D2); assay: as §1; design: scale not given: the % may be the effect or the level left
T2 sequence (whole entry): T1 sequence (Q920D2 whole entry)
Summary of the method: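 Partially purified rat liver dihydrofolate reductase in phosphate buffer. Compound was preincubated with enzyme and buffer for 5 min at 37 °C. NADPH was then added, followed by FH₂ to start the reaction. IC₅₀ (50% drop in reaction rate) was taken from titrations over three to six compound concentrations. Otherwise the value is the percent inhibition at the highest concentration tested.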

| SMILES | MIC [1] [µg/mL] | MIC [2] [µg/mL] | MIC [3] [µg/mL] | MIC [4] [µg/mL] | MIC [5] [µg/mL] | MIC [6] [µg/mL] | MIC [7] [µg/mL] | MIC [8] [µg/mL] | IC50 [9] [nM] | IC50 [10] [µM] | Activity [11] [%] |
| --- | --- | --- | --- | --- | --- | --- | --- | --- | --- | --- | --- |
| COc1cc(Cc2c(N)nc(N)nc2O)cc(OC)c1O | > 100 | > 100 | > 100 | > 100 | > 100 | > 100 | > 100 | > 100 |  |  |  |
| COc1cc(Cc2cnc(N)nc2N)cc(OC)c1O [4-HYDROXYTRIMETHOPRIM] | 0.5 (≈ 1.81 µM) |  |  | 0.5 (≈ 1.81 µM) | 0.03 (≈ 0.109 µM) | 0.125 (≈ 0.452 µM) | 2 (≈ 7.24 µM) |  | 300 | 92 |  |
| COc1cc(Cc2cnc(N)nc2N)cc(OC)c1OC [TRIMETHOPRIM] | 0.3 (≈ 1.03 µM) | 0.1 (≈ 0.344 µM) | 3 (≈ 10.3 µM) | 1 (≈ 3.44 µM) | 0.3 (≈ 1.03 µM) | 0.3 (≈ 1.03 µM) | 1 (≈ 3.44 µM) | 0.3 (≈ 1.03 µM) |  |  |  |
| COc1cc(Cc2c(C)nc(N)nc2N)cc(OC)c1OC | 30 (≈ 98.6 µM) | 30 (≈ 98.6 µM) | > 100 | 30 (≈ 98.6 µM) | 30 (≈ 98.6 µM) | 30 (≈ 98.6 µM) | > 100 | > 100 |  |  |  |
| COc1cc(Cc2c[n+](C)c(N)nc2N)cc(OC)c1OC.[I-] | 50 | 25 |  | 50 | 25 | 50 | > 100 | > 100 |  |  | 41 |

Reference: ChEMBL document CHEMBL1121421, “2,4-Diamino-5-benzylpyrimidines and analogues as antibacterial agents. 2. C-Alkylation of pyrimidines with Mannich bases and application to the synthesis of trimethoprim and analogues” (J Med Chem, 1980)
